Bioassay records as filed in PubChem.
In the library only some 3.8% were active in any assay of this set; here they are far more common.
NPY Y2 blocker = antagonists of human neuropeptide Y receptor Y2. AID 793. NPY-Y2 expressing cells, antagonist mode. inhibition, % at 2.7 µM. 140,000 tested, 0.99% active. P49146; in the data active means inhibition above about 17%
NPY-Y2 PAM-ag = potentiates or activates human NPY-Y2 receptor | cells expressing NPY-Y2, potentiator/agonist read-out | activation, % at 3.6 µM | 220,000 tested, 0.45% active; in the data active means activation above about 27%;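 further: cells stimulated with NPY near EC25 plus isoproterenol at EC100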
INS promoter inh = TRM-6 insulin promoter activity inhibition | inhibition, % at 2 µM | 130,000 tested, 0.9% active | TRM-6 cells, insulin promoter-eGFP reporter, imaging; reporter expression induced with tamoxifen;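 active means inhibition above the mean plus 3 SD, with well images judged a real hit on visual review, cut at about 60% in these data, passing the limit was not always enough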
NPY1 pot ag = potentiators or agonists of human neuropeptide Y receptor Y1; P25929; AID 1304; 220,000 tested, 0.37% active; NPY-Y1 expressing cells, potentiator/agonist activation; activation, % at 3.6 µM; in the data active means activation above about 33%, passing the limit was not always enough;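 further: cells stimulated with NPY at EC10 then isoproterenol at EC100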
Target sequence (P25929 whole entry, looked up): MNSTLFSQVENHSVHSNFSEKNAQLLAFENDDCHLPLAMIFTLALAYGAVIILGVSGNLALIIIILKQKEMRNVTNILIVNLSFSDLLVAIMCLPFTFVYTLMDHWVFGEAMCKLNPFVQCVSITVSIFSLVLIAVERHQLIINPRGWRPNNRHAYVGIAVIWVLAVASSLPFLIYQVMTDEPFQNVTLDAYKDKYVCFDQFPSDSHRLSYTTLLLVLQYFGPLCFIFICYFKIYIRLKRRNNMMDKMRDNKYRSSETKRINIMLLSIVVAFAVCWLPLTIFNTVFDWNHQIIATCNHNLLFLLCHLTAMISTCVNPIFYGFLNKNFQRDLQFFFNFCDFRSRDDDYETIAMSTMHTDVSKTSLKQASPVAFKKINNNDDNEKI
RAM network inh = blocks the yeast RAM network | S. cerevisiae dse1pr::URA3 reporter, 5-FOA growth OD615, 2 d; analog-sensitive cbk1-as2 kinase mutant strain | 190,000 tested, 1.8% active | inhibition, % at 50 µM;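 active means inhibition above a set limit, 3 SD over mean compound inhibition, cut at about 8.4% in these data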;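 further: inhibition rescues growth on 5-FOA so higher OD means more RAM inhibition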
NPY Y1 blocker = antagonists of human neuropeptide Y receptor Y1; HEK293-CNG Y1 cells, membrane potential fluorescence; NPY at EC95, then isoproterenol; inhibition, % at 3.6 µM; 200,000 tested, 1% active;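 active means inhibition above the campaign mean inhibition of all tested compounds plus 3 SD, cut at about 20% in these data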
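material = HEK293 cells with Y1 receptor plus CNG channel | also added = NPY 25 nM then isoproterenol 1 µM plus Ro 20-1724 25 µM | schedule = dye 3 h, compound 60 min room temperature, stimulation 45 min | measured by = membrane potential fluorescence | benchmarks = high control isoproterenol alone, low control NPY with isoproterenol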
Hits are given with their value; – = inactive; · = no result given.

SMILES	NPY Y2 blocker	NPY-Y2 PAM-ag	INS promoter inh	NPY1 pot ag	RAM network inh	NPY Y1 blocker
COc1ccc(Br)cc1CN1CCCCCCC1	21	–	–	–	–	22
CN(C(=O)CC1C(=O)NCCN1CC1CCCCC1)C1CCOCC1 (centres undefined)	·	–	·	–	·	·
N#C/C(=C/c1cccs1)c1nc2ccccc2[nH]1	–	–	75	–	–	–
Cc1ccc(SCCC(=O)OCC(=O)Nc2ccc(S(N)(=O)=O)cc2)cc1	·	–	·	–	·	·
CO/N=C(\CS(=O)(=O)Cc1ccc(OC)cc1)c1ccc(Cl)cc1	–	–	–	–	–	–
CCCn1nc(C(=O)OCC(=O)c2c(N)n(C)c(=O)n(C)c2=O)c2ccccc2c1=O	·	–	–	–	–	–
Cc1ccnc(NC2(C(F)(F)F)N=C3SCCN3C2=O)c1 (centres undefined)	·	–	–	–	–	–
Cc1c(N2C(=O)c3cccc4cccc(c34)C2=O)c(=O)n(-c2ccccc2)n1C	–	–	69	–	–	–
O=[N+]([O-])c1cc(C(F)(F)F)ccc1NCCCCNS(=O)(=O)c1ccc(Cl)cc1	–	–	–	–	–	–
CCOc1ccc(C(=O)N/N=C/c2c(C)[nH]c(=O)[nH]c2=O)cc1	·	–	·	–	·	·
COc1ccc(-c2ccc(-c3noc(-c4ccccc4F)n3)c(OC)n2)cc1	–	–	–	–	–	–
Cc1ccc2[nH]c3c(NCc4ccco4)ncnc3c2c1	–	–	85	–	–	–
CCOc1nc(C)cc(C)c1S(=O)(=O)c1ccc(Cl)cc1	·	–	·	–	8.7	–
Cc1c(C(=O)Nc2ccccc2C(=O)N2CCCC2)cccc1[N+](=O)[O-]	·	–	·	–	–	–
O=C(O)/C=C/C(=O)N(Cc1ccccc1)Cc1ccco1	–	–	·	–	–	–
COc1ccc(CC(=O)N2CCN(c3ccc(C4=NNC(=O)CC4C)cc3)CC2)cc1 (centres undefined)	82.9	–	·	–	–	79.3
COC(=O)c1[nH]c2ccc(C)cc2c1NC(=O)CCN1CCN(C2CCCCC2)CC1	–	–	·	–	–	–
CCOC(=O)Cn1nnnc1CN(Cc1cccs1)Cc1cc2cc(C)ccc2[nH]c1=O	–	–	–	–	–	–
COc1ccc(C(=O)NCC(C)(C)SCc2c(C)cc(C)cc2C)cc1	–	–	–	–	9.3	–
Nc1nc(CN2CCCCCC2)nc(Nc2ccccc2)n1	–	–	89	–	–	–
C/C(=N\OCC(=O)Nn1c(C)nc2ccccc2c1=O)c1cccs1	·	–	·	–	·	·
O=C(Nc1ccccc1NC(=O)NC1CCCCC1)NC1CCCCC1	–	–	–	–	–	–
Cn1cc(/C=C(\C#N)C(=O)Nc2ncc(Cc3cccc(Cl)c3)s2)c2ccccc21	–	–	·	–	–	–
CC(C)c1ccc(NC(=S)NN2CCOCC2)cc1	–	89	·	88	–	–
CC(C)c1ncc(S(=O)(=O)c2ccc(C(F)(F)F)cn2)c(N)n1	·	–	·	–	·	·
SMILES	NPY Y2 blocker	NPY-Y2 PAM-ag	INS promoter inh	NPY1 pot ag	RAM network inh	NPY Y1 blocker
O=C(CS(=O)(=O)c1ccccc1)Nc1nc(-c2ccc(F)cc2)cs1	·	–	75	–	–	–
Cc1ccc(OCc2nc3c4c(ncn3n2)-c2ccccc2CC42CCCC2)cc1	–	–	–	–	10	–
CC(C)C(=O)c1ccc(O)c(O)c1	·	–	·	–	·	·
COc1ccc(CCNc2oc(-c3ccc(OC)c(OC)c3)nc2C#N)cc1	–	–	–	–	11	–
N#CCSc1nnc(COc2cccc3ccccc23)n1-c1ccccc1	–	–	–	–	–	–
CCOC(=O)C1(C)C=C(Nc2ccc(C)cc2)C(=O)N1c1ccc(C)cc1 (centres undefined)	·	–	70.4	–	–	–
Cc1ccc(S(=O)(=O)N(C)CC(=O)OCC(=O)N2CCN(c3ccccc3)CC2)cc1	–	–	–	–	8.7	–
C=CCn1c(SCC(=O)Nc2sccc2C(N)=O)nc2sc(CC)cc2c1=O	–	–	–	–	8.5	–
CCOC(=O)c1sc(NC(=O)CN2C(=O)NC3(CCCCCCC3)C2=O)c(C(=O)OCC)c1C	·	102	·	68	·	·
CCOC(=O)Cc1csc(NC(=S)NC(=O)c2ccc(C)cc2)n1	–	–	·	–	9.7	–
CCCn1c(SCC(=O)NNC(=O)c2ccccc2)nnc1-c1cccnc1	·	–	·	–	·	·
O=C1CCCN1CCCNC(=S)Nc1cccc2ccccc12	·	–	·	–	–	–
COc1ccc(-n2c3c(cc(C(=O)Nc4ccc5c(c4)C(=O)NC5=O)c2=O)C(=O)CCC3)cc1	–	–	–	–	·	–
CCOC(=O)N(NC(=O)C(O)(c1ccccc1)c1ccccc1)c1ccccc1	20	–	·	–	–	46
O=[N+]([O-])c1cc(C(F)(F)F)cc([N+](=O)[O-])c1NCCCNc1ccc([N+](=O)[O-])c2cccnc12	–	–	–	–	9.0	–
C=C(C)COc1ccc(-c2n[nH]c(C)c2-c2ccc(Br)cc2)c(O)c1	–	–	–	–	10	–
O=C(CN(c1cccc(C(F)(F)F)c1)S(=O)(=O)c1ccc(Cl)c([N+](=O)[O-])c1)NCc1ccccc1	–	61	–	81	–	–
C=CCOc1ccc(/C=C2\C(=N)N3N=C(S(=O)(=O)CC)SC3=NC2=O)cc1OC	·	–	–	–	9.6	–
O=C(Nc1ccccc1)C1CCCN(C(=O)c2ccc(Cl)cc2)C1 (centres undefined)	·	–	·	–	–	–
Cc1cc(Cl)ccc1N=C1N=C(N)c2ccccc21	–	–	–	–	8.9	–
CCOc1ncnc2c1oc1nc(CC(C)C)c3c(c12)CC(C)(C)OC3	–	–	–	–	10	–
CCOC(=O)CCc1c(C)c2ccc(OCC)c(C)c2oc1=O	29	–	–	–	–	33
CCOC(=O)c1cnn(-c2ccccc2)c1NC(=O)CN1CCCCC1	·	–	·	–	·	·
CCSC(=O)N(CC)CC(=O)Nc1c(CC)cccc1CC	20	–	–	–	–	–
Cc1ccc(N2C=Nc3ccc(C)c4nc(C)cc2c34)cc1	–	–	85	–	–	–
SMILES	NPY Y2 blocker	NPY-Y2 PAM-ag	INS promoter inh	NPY1 pot ag	RAM network inh	NPY Y1 blocker
CCc1cc(C(=O)Nc2cc(S(=O)(=O)N(C)C)ccc2C)sc1C	·	–	·	–	–	–
COC(=O)[C@H](Cc1ccccc1)NC(=O)O[C@@H]1C(=O)c2cc(OC)ccc2O[C@H]1c1ccc(OC)c(Br)c1	–	–	–	–	11	–
CC(NC(=O)C(=O)NN=C1CCCCCCC1)c1ccccc1 (centres undefined)	–	–	·	–	–	–
CCOC(=O)C1=C(Cc2ccc(C)cc2)C(=O)c2ccccc2C1=O	–	–	–	–	9.6	–
COCCCNC(=S)N1CCC(NC(=O)Nc2ccc(C)cc2)CC1	·	–	–	–	–	–
CC(C)C(C(=O)Nc1ccc(N2CCOCC2)cc1)N1C(=O)c2ccccc2C1=O (centres undefined)	–	–	·	–	9.3	–
CC(/C=N/NC(=O)c1cnccn1)=C\c1ccco1	·	–	·	–	·	·
Cc1nn(C2CCS(=O)(=O)C2)c(Cl)c1/C=C/C(=O)OCC(=O)Nc1ccc2c(c1)OCO2 (centres undefined)	·	–	–	–	–	–
CCCCN1C(=O)C(NC(C)=O)c2cc(Br)ccc21 (centres undefined)	20	–	–	–	–	27
Cc1ccc(CSc2nnc(-c3ccc(S(=O)(=O)N4CCCC4)cc3)o2)cc1	–	–	–	–	10	–
COC(=O)N(NC(=O)C(O)(c1ccccc1)c1ccccc1)c1ccc(C)cc1	21	–	·	–	–	31
